Data reported in ChEMBL document CHEMBL2417469, “Synthesis of novel analogs of 2-pyrazoline obtained from [(7-chloroquinolin-4-yl)amino]chalcones and hydrazine as potential antitumor and antimalarial agents” (Eur J Med Chem, 2013).

Key:
Assay type in all cases: functional
TK-10 = assay: Cytotoxicity against human TK10 cells after 48 hrs by SRB assay; settings: TK-10, 48 h
Outline: (§1)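 NCI 60-cell screen. Cells grew 24 h (37 °C, 5% CO2) before compound was added. Compounds were in DMSO and diluted in medium with gentamicin, then tested at five levels (100, 10, 1.0, 0.1, 0.01 µM) with 48 h continuous exposure. Adherent cells were fixed with TCA (10% final) and stained with 0.4% SRB, absorbance read at 515 nm. A time-zero plate was included. LC50 is the concentration giving 50% loss of protein relative to time zero.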

LOX IMVI = assay: Cytotoxicity against human LOXIMVI cells after 48 hrs by SRB assay
Outline: (§2)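 NCI 60-cell-line screen. Cells preincubated 24 h at 37 °C, 5% CO2; time-zero plates TCA-fixed. Compounds dissolved in DMSO and tested at five concentrations (100, 10, 1.0, 0.1, 0.01 µM) for 48 h continuous exposure. Adherent cells fixed with cold TCA (10% final), then SRB stained; absorbance at 515 nm. GI50, TGI and LC50 calculated from growth relative to time-zero and untreated controls.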

KM12 = assay: Cytotoxicity against human KM12 cells after 48 hrs by SRB assay; settings: KM12, 48 h; outline: as §2
HCC 2998 = assay: Cytotoxicity against human HCC2998 cells after 48 hrs by SRB assay; settings: HCC 2998, 48 h; outline: as §2
HCT-116 = assay: Cytotoxicity against human HCT116 cells after 48 hrs by SRB assay; settings: HCT-116, 48 h; outline: as §2
HOP-62 = assay: Cytotoxicity against human HOP62 cells after 48 hrs by SRB assay; settings: HOP-62, 48 h; outline: as §2
UACC-257 = assay: Cytotoxicity against human UACC257 cells after 48 hrs by SRB assay; settings: UACC-257, 48 h; outline: as §1
A498 = assay: Cytotoxicity against human A498 cells after 48 hrs by SRB assay; settings: A498, 48 h; for CC50: read-out: LC50 (the source's name); outline: as §2
786-0 = assay: Cytotoxicity against human 786-0 cells after 48 hrs by SRB assay; settings: 786-0, 48 h; outline: as §2
RPMI-8226 = assay: Cytotoxicity against human RPMI8226 cells after 48 hrs by SRB assay; settings: RPMI-8226, 48 h; outline: as §2
Malme-3M = assay: Cytotoxicity against human MALME-3M cells after 48 hrs by SRB assay; outline: as §2
PC-3 = assay: Cytotoxicity against human PC3 cells after 48 hrs by SRB assay; settings: PC-3, 48 h; outline: as §2
COLO 205 = assay: Cytotoxicity against human COLO205 cells after 48 hrs by SRB assay; settings: COLO 205, 48 h; outline: as §2
SN12C = assay: Cytotoxicity against human SN12C cells after 48 hrs by SRB assay; outline: as §2
NCI-H226 = assay: Cytotoxicity against human NCI-H226 cells after 48 hrs by SRB assay; settings: NCI-H226, 48 h; outline: as §2
CCRF-CEM = assay: Cytotoxicity against human CCRF-CEM cells after 48 hrs by SRB assay; outline: as §2
SNB-19 = assay: Cytotoxicity against human SNB19 cells after 48 hrs by SRB assay; settings: SNB-19, 48 h; outline: as §1
SK-MEL-28 = assay: Cytotoxicity against human SK-MEL-28 cells after 48 hrs by SRB assay; settings: SK-MEL-28, 48 h; for CC50: read-out: LC50 (the source's name); outline: as §2
MDA-MB-435 = assay: Cytotoxicity against human MDA-MB-435 cells after 48 hrs by SRB assay; settings: MDA-MB-435, 48 h; outline: as §2
NCI-H23 = assay: Cytotoxicity against human NCI-H23 cells after 48 hrs by SRB assay; settings: NCI-H23, 48 h; for CC50: read-out: LC50 (the source's name); outline: as §2
UO-31 = assay: Cytotoxicity against human UO31 cells after 48 hrs by SRB assay; settings: UO-31, 48 h; outline: as §1
M14 = assay: Cytotoxicity against human M14 cells after 48 hrs by SRB assay; settings: M14, 48 h; for CC50: read-out: LC50 (the source's name); outline: as §2
UACC-62 = assay: Cytotoxicity against human UACC62 cells after 48 hrs by SRB assay; settings: UACC-62, 48 h; for CC50: read-out: LC50 (the source's name); outline: as §1
SK-MEL-5 = assay: Cytotoxicity against human SK-MEL-5 cells after 48 hrs by SRB assay; settings: SK-MEL-5, 48 h; outline: as §2
DU-145 = assay: Cytotoxicity against human DU145 cells after 48 hrs by SRB assay; settings: DU-145, 48 h; outline: as §2
OVCAR-3 = assay: Cytotoxicity against human OVCAR3 cells after 48 hrs by SRB assay; settings: OVCAR-3, 48 h; outline: as §2
T47D = assay: Cytotoxicity against human T47D cells after 48 hrs by SRB assay; outline: as §1
MDA-MB-231 = assay: Cytotoxicity against human MDA-MB-231 cells after 48 hrs by SRB assay; settings: MDA-MB-231, 48 h; outline: as §2
SNB-75 = assay: Cytotoxicity against human SNB75 cells after 48 hrs by SRB assay; settings: SNB-75, 48 h; outline: as §1
SF-295 = assay: Cytotoxicity against human SF295 cells after 48 hrs by SRB assay; settings: SF-295, 48 h; outline: as §2
A549 = assay: Cytotoxicity against human A549/ATCC cells after 48 hrs by SRB assay; settings: A549, 48 h; for CC50: read-out: LC50 (the source's name); outline: as §2
MOLT-4 = assay: Cytotoxicity against human MOLT4 cells after 48 hrs by SRB assay; settings: MOLT-4, 48 h; outline: as §2
HOP-92 = assay: Cytotoxicity against human HOP92 cells after 48 hrs by SRB assay; settings: HOP-92, 48 h; outline: as §2
OVCAR-4 = assay: Cytotoxicity against human OVCAR4 cells after 48 hrs by SRB assay; settings: OVCAR-4, 48 h; outline: as §2

Structure (SMILES): COc1cc(C2CC(c3ccc(Nc4ccnc5cc(Cl)ccc45)cc3)=NN2C=O)cc(OC)c1OC (stereo not given)
- GI50 (TK-10): 3.09 µM
- LC50 (concentration giving 50% cell loss vs time zero) (TK-10): 38.6 µM
- GI50 (LOX IMVI): 1.89 µM
- LC50 (LOX IMVI): 7.83 µM
- GI50 (KM12): 5.87 µM
- LC50 (concentration killing 50% of cells) (KM12): > 100 µM
- GI50 (HCC 2998): 5.52 µM
- LC50 (HCC 2998): > 100 µM
- GI50 (HCT-116): 3.21 µM
- LC50 (HCT-116): > 100 µM
- GI50 (HOP-62): 4.13 µM
- LC50 (50% lethal concentration) (HOP-62): 96.1 µM
- GI50 (UACC-257): 2.84 µM
- LC50 (UACC-257): 55.4 µM
- GI50 (A498): 15.3 µM
- CC50 (A498): > 100 µM
- GI50 (786-0): 2.31 µM
- LC50 (786-0): 9.93 µM
- GI50 (RPMI-8226): 2.56 µM
- LC50 (concentration killing 50% of cells) (RPMI-8226): > 100 µM
- GI50 (Malme-3M): 3.2 µM
- LC50 (Malme-3M): > 100 µM
- GI50 (PC-3): 11.7 µM
- LC50 (PC-3): > 100 µM
- GI50 (COLO 205): 3.73 µM
- LC50 (COLO 205): > 100 µM
- GI50 (SN12C): 4.37 µM
- LC50 (50% net cell kill relative to time zero) (SN12C): > 100 µM
- GI50 (NCI-H226): 34.5 µM
- LC50 (50% lethal concentration) (NCI-H226): > 100 µM
- GI50 (CCRF-CEM): 1.82 µM
- LC50 (concentration killing 50% of cells relative to time zero) (CCRF-CEM): > 100 µM
- GI50 (SNB-19): 18.2 µM
- LC50 (SNB-19): > 100 µM
- GI50 (SK-MEL-28): 2.22 µM
- CC50 (SK-MEL-28): 14 µM
- GI50 (MDA-MB-435): 2.1 µM
- LC50 (MDA-MB-435): > 100 µM
- GI50 (NCI-H23): 20.4 µM
- CC50 (NCI-H23): > 100 µM
- GI50 (UO-31): 4.96 µM
- LC50 (UO-31): 67.5 µM
- GI50 (M14): 3.75 µM
- CC50 (M14): 48.3 µM
- GI50 (UACC-62): 2.2 µM
- CC50 (UACC-62): 59.3 µM
- GI50 (SK-MEL-5): 1.98 µM
- LC50 (concentration killing 50% of cells present at time zero) (SK-MEL-5): 35.5 µM
- GI50 (DU-145): 6.63 µM
- LC50 (concentration killing 50% of cells) (DU-145): > 100 µM
- GI50 (OVCAR-3): 1.91 µM
- LC50 (OVCAR-3): 6.03 µM
- GI50 (T47D): 2.33 µM
- LC50 (concentration giving 50% cell kill relative to time zero) (T47D): > 100 µM
- GI50 (MDA-MB-231): 4.39 µM
- LC50 (concentration killing 50% of cells present at time zero) (MDA-MB-231): > 100 µM
- GI50 (SNB-75): 5.19 µM
- LC50 (50% net cell kill) (SNB-75): > 100 µM
- GI50 (SF-295): 5.63 µM
- LC50 (SF-295): > 100 µM
- GI50 (A549): 6.9 µM
- CC50 (A549): > 100 µM
- GI50 (MOLT-4): 3.36 µM
- LC50 (MOLT-4): > 100 µM
- GI50 (HOP-92): 1.83 µM
- LC50 (concentration killing 50% of cells) (HOP-92): > 100 µM
- GI50 (OVCAR-4): 3.19 µM
- LC50 (OVCAR-4): > 100 µM

Structure (SMILES): Cc1ccc(C2CC(c3ccc(Nc4ccnc5cc(Cl)ccc45)cc3)=NN2C=O)cc1 (stereo not given)
- GI50 (TK-10): > 100 µM
- LC50 (concentration giving 50% cell loss vs time zero) (TK-10): > 100 µM
- GI50 (LOX IMVI): 4.11 µM
- LC50 (LOX IMVI): > 100 µM
- GI50 (KM12): 6.64 µM
- LC50 (concentration killing 50% of cells) (KM12): > 100 µM
- GI50 (HCC 2998): 7.44 µM
- LC50 (HCC 2998): > 100 µM
- GI50 (HCT-116): 25.2 µM
- LC50 (HCT-116): > 100 µM
- GI50 (HOP-62): > 100 µM
- LC50 (50% lethal concentration) (HOP-62): > 100 µM
- GI50 (UACC-257): > 100 µM
- LC50 (UACC-257): > 100 µM
- CC50 (A498): > 100 µM
- GI50 (786-0): 50.9 µM
- LC50 (786-0): > 100 µM
- GI50 (RPMI-8226): 2.18 µM
- LC50 (concentration killing 50% of cells) (RPMI-8226): > 100 µM
- GI50 (Malme-3M): > 100 µM
- LC50 (Malme-3M): > 100 µM
- GI50 (PC-3): 4.61 µM
- LC50 (PC-3): > 100 µM
- GI50 (COLO 205): 4.59 µM
- LC50 (COLO 205): > 100 µM
- GI50 (SN12C): 7.23 µM
- LC50 (50% net cell kill relative to time zero) (SN12C): > 100 µM
- GI50 (NCI-H226): > 100 µM
- LC50 (50% lethal concentration) (NCI-H226): > 100 µM
- GI50 (CCRF-CEM): 2.25 µM
- LC50 (concentration killing 50% of cells relative to time zero) (CCRF-CEM): > 100 µM
- GI50 (SNB-19): > 100 µM
- LC50 (SNB-19): > 100 µM
- GI50 (SK-MEL-28): > 100 µM
- CC50 (SK-MEL-28): > 100 µM
- GI50 (MDA-MB-435): 1.95 µM
- LC50 (MDA-MB-435): > 100 µM
- GI50 (NCI-H23): 6.93 µM
- CC50 (NCI-H23): > 100 µM
- GI50 (UO-31): 5.49 µM
- LC50 (UO-31): > 100 µM
- GI50 (M14): 6.88 µM
- CC50 (M14): > 100 µM
- GI50 (UACC-62): 4.13 µM
- CC50 (UACC-62): > 100 µM
- GI50 (SK-MEL-5): 1.74 µM
- LC50 (concentration killing 50% of cells present at time zero) (SK-MEL-5): > 100 µM
- GI50 (DU-145): > 100 µM
- LC50 (concentration killing 50% of cells) (DU-145): > 100 µM
- GI50 (OVCAR-3): 6.82 µM
- LC50 (OVCAR-3): > 100 µM
- GI50 (T47D): 1.51 µM
- LC50 (concentration giving 50% cell kill relative to time zero) (T47D): > 100 µM
- GI50 (MDA-MB-231): 6.09 µM
- LC50 (concentration killing 50% of cells present at time zero) (MDA-MB-231): > 100 µM
- GI50 (SNB-75): > 100 µM
- LC50 (50% net cell kill) (SNB-75): > 100 µM
- GI50 (SF-295): 4 µM
- LC50 (SF-295): > 100 µM
- GI50 (A549): 9.86 µM
- CC50 (A549): > 100 µM
- GI50 (MOLT-4): 5.13 µM
- LC50 (MOLT-4): > 100 µM
- GI50 (HOP-92): 2.14 µM
- LC50 (concentration killing 50% of cells) (HOP-92): > 100 µM
- GI50 (OVCAR-4): 5.15 µM
- LC50 (OVCAR-4): > 100 µM
